Screening data (PubChem)
The list is not random: actives were taken first. Their share in the collection is about 4.1%.
hERG rescue: hERG rescue from dofetilide block, primary screen, cell-based, CHO-hERG, FluxOR thallium flux, dofetilide IC70; Voltage-gated inwardly rectifying potassium channel KCNH2 (Homo sapiens), Q12809; dofetilide IC70 present; activation (rescue from dofetilide block), less the hit threshold, % at 10 µM; actives 0.51% (n = 310,000); AID 1511, 2009;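 active = activation above the mean of controls blocked by dofetilide plus 5 SD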;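 note: thallium influx through hERG after potassium depolarization seen as dye fluorescence rise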
KCNQ1 block: inhibitors of human KCNQ1 channel, primary screen, cell-based, thallium flux, high-throughput | Potassium voltage-gated channel subfamily KQT member 1 (Homo sapiens), P51787 | actives 1.3% (n = 310,000) | B-score at 10 µM | CHO-K1 KCNQ1, FluxOR thallium flux fluorescence; hits give high values;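 active = compounds whose thallium flux B-score, printed positive for inhibition, exceeds three library SD while starting fluorescence stays within three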;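 note: channel opened by potassium depolarization with thallium stimulus after 20 min compound exposure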
KCNQ1 pot: potentiators or activators of KCNQ1 channel, primary screen, cell-based, thallium flux, high-throughput; Potassium voltage-gated channel subfamily KQT member 1 (Homo sapiens), P51787; CHO-K1 KCNQ1, thallium flux FluxOR fluorescence; hits give high values; B-score at 10 µM; actives 0.35% (n = 310,000); AID 2648, 2010;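 active = fluorescence ratio B-score, a plate-corrected score, at least three library SD, with initial intensity B-score within 5 SD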
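System: Stable KCNQ1 CHO-K1 line | Incubation: 90 min dye loading and 20 min compound exposure, both at room temperature | Measure: Ratio B score | Medium: Assay buffer for compound exposure, DMSO matched across wells | Compound dosing: Single-concentration screen | Probe or stimulus: K+/Tl+ depolarizing stimulus | Measured by: Kinetic FluxOR fluorescence, 10 s baseline plus 110 s post-stimulus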
Cl transport mod: KCC2 cotransporter modulators, thallium flux, primary screen, cell-based, HEK293 KCC2, FluoZin-2 fluorescence, MLSMR; Solute carrier family 12 member 5 (Homo sapiens), Q9H2X9; actives 2.2% (n = 190,000); B-score of Tl+ flux slope (higher = more flux/activation; lower = inhibition) at 10 µM; KCC2 cells, thallium flux FluoZin-2 fluorescence;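 active = thallium flux slope and its plate-corrected score both differing from the plate sample mean at a set confidence after two filtering rounds, in either direction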;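 note: slope of fluorescence scaled to starting intensity during 10 to 20 s after thallium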
KCNK3 block: human KCNK3 channel inhibitors, primary screen, CHO cells, FluxOR thallium flux, B-score; B-score at 10 µM; FluxOR fluorescence; hits give low values; actives 0.84% (n = 340,000); Potassium channel subfamily K member 3 (Homo sapiens), O14649;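 active = B-score under library mean minus 4 SD, starting fluorescence ratio at most library mean plus 5 SD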;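 note: more negative B-score means stronger inhibition of thallium flux through KCNK3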
KCNK9 block: KCNK9 potassium channel inhibitors, primary screen, HEK293 cells, thallium flux. B-score at 10 µM. FluxOR thallium flux fluorescence; hits give low values. Potassium channel subfamily K member 9 (Homo sapiens), Q9NPC2. actives 1.2% (n = 310,000);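 active = ratio B-score over 3 SD below the library mean, with starting fluorescence within 5 SD of its mean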;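 note: negative B-score means less thallium flux so channel inhibition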
* marks the source's active call; other numbers are inactive results; i = inactive; . = no result given.

SMILES	hERG rescue	KCNQ1 block	KCNQ1 pot	Cl transport mod	KCNK3 block	KCNK9 block
CN(C)C(CNC(=O)c1ccc(-c2ccccc2)cc1)c1ccccc1 (centres undefined)	-11.4	6*	i	.	i	i
CCN1CCN(c2cc(N3CCN(C(=O)c4ccco4)CC3)c3c4c(onc24)-c2ccccc2C3=O)CC1	-10.4	8*	i	.	i	i
COc1cc(-c2nc(CN3CCN(CC(C)C)C(=O)[C@@H]3C)c(C)o2)ccc1F	-6.2	i	i	-0.747	i	i
CCC1=NN2C(=N)/C(=C\c3ccc(OCCOc4ccccc4)c(OC)c3)C(=O)N=C2S1	-8.0	i	i	.	.	i
COc1ccc(C(=O)/C(C#N)=N/Nc2ccc([N+](=O)[O-])cc2)cc1	-10.1	6*	i	-3.6*	i	i
C[C@@H]1COC(=O)[C@H](CC(=O)OC(C)(C)C)C/C=C\C[C@@H](CC(=O)NCCO)C(=O)N1	.	.	.	.	i	.
O=S(=O)(Nc1nc(-c2ccccc2)cs1)c1cc(Cl)ccc1Cl	-5.7	6*	i	.	i	i
CCCCCCc1cc2cc(C(=O)NC)c(=N)oc2cc1O	-23.6	i	i	1.45	i	i
CN(C1CCCCC1)S(=O)(=O)c1ccc(NC(=S)NC(=O)c2cccs2)cc1	-10.6	i	i	17.1*	i	i
COc1ccc(N2CCN(C(=O)CNC(=O)c3ccco3)CC2)cc1	-5.6	i	i	.	i	i
S=c1[nH]nc(-c2ccco2)n1/N=C/c1ccc(Cl)cc1Cl	-5.9	i	i	15.5*	i	i
CNS(=O)(=O)c1cnccc1N1CCN(c2cccc(Cl)c2)CC1	-8.9	i	i	-0.661	i	i
COC(=O)c1c(NC(=O)c2ccccc2)sc(C(=O)c2ccccc2)c1C	-7.2	i	i	8.42*	i	i
O=[N+]([O-])c1cccc(COc2ccccc2CN2CCCCC2)c1	.	.	.	.	i	.
COc1ccc(NC(=O)C2(c3ccccc3)CCCC2)cc1	-13.7	i	i	-0.0328	i	i
CC(C)(C)c1nnc(SCC(=O)Nc2ccc(N3CCCCC3)cc2)n1N	.	.	.	.	i	.
O=C1NC(c2cccc(Cl)c2)Oc2ccccc21 (centres undefined)	6.3*	i	i	.	i	i
CC(C)(C)CC(C)(C)SSc1n[nH]c(=S)s1	.	.	.	.	i	.
CC1=C(C)CC(C(=O)Nc2ccc3c(c2)OCO3)C(C(=O)O)C1 (centres undefined)	-9.0	i	i	0.898	i	i
O=C(c1ccc2c(c1)OCO2)N(c1ccc(Br)cc1)C1C=CS(=O)(=O)C1 (centres undefined)	-6.4	i	i	.	i	i
COc1ccc2nc(-c3ccccc3)cc(C(=O)OCC(=O)N3CC(C)OC(C)C3)c2c1 (centres undefined)	.	.	.	.	i	.
O=C(O/N=C1\CCCCC1c1ccc([N+](=O)[O-])cc1[N+](=O)[O-])c1c(F)cccc1F (centres undefined)	-10.0	i	i	.	i	i
CC[C@]1(C(=O)OC)[C@H]2C(=O)N(Cc3ccccc3)C(=O)[C@H]2[C@H]2CN(C)C(=NC)N21	.	.	.	.	i	.
CCN(c1ccccc1)S(=O)(=O)c1ccc(NC(=S)NC(=O)c2ccc(Br)o2)cc1	10.9*	i	12*	20.2*	i	i
O=C1CS/C(=C/C(=O)c2ccccc2)N1	-10.6	i	i	.	i	i
COc1ccc(C2CC(c3ccccc3)=NN2c2ccc(/C=N/NC(=O)c3ccncc3)cc2)cc1 (centres undefined)	-3.6	6*	i	-1.09	i	i
